Assay results published in ChEMBL document CHEMBL4715781, “Exploration of bivalent ligands targeting putative mu opioid receptor and chemokine receptor CCR5 dimerization” (Bioorg Med Chem, 2016).
Calls of active or inactive are those of the source. The calls are words filed in the database; no cut-off is given here.

Experiments:
[1] = target: T1, C-C chemokine receptor type 5 (Homo sapiens, UniProt P51681); experiment: Agonist activity at CCR5 receptor in human MOLT4 cells transfected with Gqi5 assessed as calcium mobilization incubated for 15 mins by Fluo-4AM dye based fluorescence analysis; type: functional, cell-based; conditions: MOLT-4
How it was run: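 CCR5-MOLT-4 cells transfected with Gqi5, tested 48 h post-transfection at 25,000 cells/well in 50:1 HBSS:HEPES buffer. Fluo-4 AM with probenecid loaded for 45 min, then varying ligand concentrations added for 15 min. Fluorescence at 494/516 nm read for 120 s, with buffer alone added at 16 s in place of RANTES. Peak height taken as agonism read-out.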
Target sequence in this assay (P51681 whole entry, looked up): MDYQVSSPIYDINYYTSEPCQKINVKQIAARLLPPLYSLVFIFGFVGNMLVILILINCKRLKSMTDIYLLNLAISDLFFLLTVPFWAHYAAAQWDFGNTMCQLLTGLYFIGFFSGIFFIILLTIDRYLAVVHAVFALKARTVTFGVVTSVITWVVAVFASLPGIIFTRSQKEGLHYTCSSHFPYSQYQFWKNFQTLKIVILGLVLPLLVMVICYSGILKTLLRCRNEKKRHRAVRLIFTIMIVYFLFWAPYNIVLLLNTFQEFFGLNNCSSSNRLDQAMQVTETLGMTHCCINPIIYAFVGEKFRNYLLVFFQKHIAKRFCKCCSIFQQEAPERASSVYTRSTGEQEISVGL

[2] = target: T1, C-C chemokine receptor type 5; experiment: Antagonist activity at CCR5 receptor in human MOLT4 cells transfected with Gqi5 assessed as inhibition of RANTES-induced calcium mobilization incubated for 15 mins prior to RANTES addition and measured for 120 secs by Fluo-4AM dye based fluorescence analysis; type: functional, cell-based, MOLT-4
How it was run: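 CCR5-MOLT-4 cells transfected with Gqi5, assayed 48 h later at 25,000 cells/well. Fluo-4 AM/probenecid loading for 45 min, then ligands for 15 min. IC50 from non-linear regression of peak heights. Three repeats.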
Target sequence in this assay (P51681 whole entry): as the sequence (P51681 whole entry, looked up) above

[3] = tested on: Human immunodeficiency virus 1; experiment: Antiviral activity against HIV-1 BAL infected in human macrophages assessed as reduction in p24 production at 1 uM treated for 1 hr prior to viral infection and measured after 5 days by ELISA; type: functional, organism-based; conditions: Macrophage, time 5.0 day
How it was run: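 Macrophages derived from PBMCs with M-CSF (100 ng/mL) for 6 days, plated at 1 × 10^5 cells/mL and stimulated 48 h with IL-2/PHA. Polybrene for 30 min, compound (10–1000 nM) for 1 h before HIV-1 BaL (p24 1000 pg/mL). p24 in supernatant and lysate measured by ELISA 5 days post-infection. ANOVA with Dunnett's test.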

Mu-type opioid receptor [4] = target: Mu-type opioid receptor (Mus musculus, UniProt P42866); experiment: Displacement of [3H]NLX from mouse MOR expressed in CHO cell membrane incubated for 90 mins by liquid scintillation spectrophotometry; type: cell membranes
How it was run: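 mMOR-CHO membranes incubated 90 min at 30 °C with 2 nM [3H]naloxone and varying unlabeled ligand. Bound ligand collected by rapid GF-B filtration with 3 ice-cold Tris washes and counted by scintillation (45% efficiency). Competitor IC50 used to derive Ki. At least three independent experiments.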

Mu-type opioid receptor [5] = target: Mu-type opioid receptor (Homo sapiens, UniProt P35372); experiment: Antagonist activity at human MOR transfected in CHO cells co-transfected with Gqi5 assessed as inhibition of DAMGO-induced calcium mobilization incubated for 15 mins prior to DAMGO addition and measured for 90 secs by Fluo-4AM dye based fluorescence analysis; type: functional, cell-based
How it was run: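 Gqi5-transfected hMOR-CHO cells plated at 20,000/well and used 48 h after transfection. Loaded 30 min with Fluo-4 AM/probenecid in HBSS:HEPES, then ligands added for 15 min. IC50 from non-linear regression of peak heights. Three repeats.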

[6] = tested on: Human immunodeficiency virus 1; experiment: Antiviral activity against HIV-1 BAL infected in human astrocytes assessed as reduction in p24 production at 10 to 1000 nM treated for 1 hr prior to viral infection and measured after 5 days by ELISA; type: functional, organism-based; conditions: Astrocyte, dose 10-1000 nM, time 5.0 day
How it was run: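 Primary human astrocytes plated at 1 × 10^5 cells/mL and stimulated 48 h with IL-2 (100 ng/mL) and PHA (5 µg/mL). Polybrene for 30 min, then compound at 10, 100, 1000 nM for 1 h before infection with HIV-1 BaL (p24 1000 pg/mL). p24 ELISA on supernatants and lysates at day 5.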

[7] = tested on: Human immunodeficiency virus 1; experiment: Antiviral activity against HIV-1 BAL infected in human PBMC assessed as reduction in p24 production at 10 to 1000 nM treated for 1 hr prior to viral infection and measured after 5 days by ELISA; type: functional, organism-based; conditions: dose 10-1000 nM, time 5.0 day
How it was run: (§1)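 Ficoll-isolated human PBMCs plated at 1 × 10^5 cells/mL and stimulated 48 h with IL-2 (100 ng/mL) and PHA (5 µg/mL). Then polybrene (2 µg/mL) for 30 min, compound at 10, 100 or 1000 nM for 1 h, and infection with R5-tropic HIV-1 BaL (p24 1000 pg/mL). Supernatant and RIPA lysate p24 measured by ELISA at day 5. Dunnett's test against infection alone.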

[8] = tested on: Human immunodeficiency virus 1; experiment: Antiviral activity against HIV-1 SF162 infected in human astrocytes assessed as reduction in viral invasion by measuring decrease in Tat protein expression at 100 nM treated prior to viral infection and measured after 18 hrs by luciferase based assay; type: functional, organism-based; conditions: Astrocyte
How it was run: (§2)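 Primary human astrocytes in 24-well plates transfected with pBlue3'LTR-luc. […] Uninfected cells served as negative control. After about 18–20 h, cells were PBS-rinsed and lysed, and Tat-driven luciferase was measured.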

[9] = tested on: Human immunodeficiency virus 1; experiment: Antiviral activity against HIV-1 SF162 infected in human astrocytes assessed as reduction in viral invasion by measuring decrease in Tat protein expression at 100 nM co-treated with morphine prior to viral infection and measured after 18 hrs by luciferase based assay; type: functional, organism-based; conditions: Astrocyte; how it was run: as §2
[10] = tested on: Human immunodeficiency virus 1; experiment: Antiviral activity against HIV-1 BAL infected in human macrophages assessed as reduction in p24 production at 500 nM treated for 1 hr prior to viral infection and measured after 5 days by ELISA; type: functional, organism-based; conditions: Macrophage, time 5.0 day
How it was run: (§3)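 PBMCs were Ficoll-isolated from leukopak blood and grown in RPMI-1640 with 10% FBS; macrophages came from PBMCs given M-CSF 100 ng/mL for 6 days. Cells at 1 × 10^5/mL were stimulated with IL-2 (100 ng/mL) and PHA (5 µg/mL) for 48 h, then polybrene (2 µg/mL) for 30 min. Compound was added 1 h before R5 HIV-1 BaL (p24 1000 pg/mL). Supernatant and RIPA-lysate p24 were measured by ELISA at day 5.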

CHO [11] = experiment: Antagonist activity at CCR5 receptor in CHO cells co-expressing hMOR, CD4 and luciferase reporter assessed as inhibition of CD4-gp120 complex interaction with receptor dimer by measuring inhibition of cell-cell fusion process at 100 nM measured after co-incubation of CHO cells with HEK293 cells …; type: cell-based; conditions: Cricetulus griseus, filed as antagonist, time 18.0 hrs
CHO [12] = experiment: as above; type: cell-based; conditions: Cricetulus griseus, filed as antagonist, time 18.0 hrs; remark: listed apart in the source
[13] = tested on: Human immunodeficiency virus 1; experiment: Antiviral activity against HIV-1 BAL infected in human PBMC assessed as reduction in p24 production at 500 nM treated for 1 hr prior to viral infection and measured after 5 days by ELISA; type: functional, organism-based; conditions: time 5.0 day; how it was run: as §3
[14] = target: C-C chemokine receptor type 5 (Macaca mulatta, UniProt P61813); experiment: Displacement of [125I]MIP-1alpha from CCR5 receptor in rhesus monkey membrane incubated for 120 mins by liquid scintillation counting analysis; type: cell membranes, Cell membrane
[15] = tested on: Human immunodeficiency virus 1; experiment: Antiviral activity against HIV-1 BAL infected in human PBMC assessed as reduction in p24 production at 1 uM treated for 1 hr prior to viral infection and measured after 5 days by ELISA; type: functional, organism-based; conditions: time 5.0 day; how it was run: as §1
[16] = tested on: Human immunodeficiency virus 1; experiment: Antiviral activity against HIV-1 SF162 infected in human astrocytes assessed as reduction in viral invasion by measuring decrease in Tat protein expression at 100 nM treated prior to viral infection and measured after 18 hrs by luciferase based assay relative to maraviroc in presence of morphine; type: functional, Astrocyte
How it was run: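 Primary human astrocytes carried the transfected pBlue3'LTR-luc reporter. […] Uninfected cells served as negative control. Lysates were taken about 18–20 h later after PBS rinses, and Tat expression was quantified by luciferase luminescence.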

CHO [17] = experiment: Binding affinity to CCR5-hMOR heterodimer in CHO cells co-expressing CD4 and luciferase reporter assessed as inhibition of CD4-gp120 complex interaction with receptor dimer by measuring inhibition of cell-cell fusion process at 3000 nM measured after co-incubation of CHO cells with HEK293 cells …; type: cell-based; conditions: time 18.0 hrs
CHO [18] = experiment: as above; type: cell-based; conditions: time 18.0 hrs; remark: listed apart in the source
[19] = tested on: Human immunodeficiency virus 1; experiment: Antiviral activity against HIV-1 SF162 infected in human astrocytes assessed as reduction in viral invasion by measuring decrease in Tat protein expression at 100 nM treated prior to viral infection and measured after 18 hrs by luciferase based assay relative to maraviroc; type: functional, Astrocyte
How it was run: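 Primary human astrocytes in 24-well plates were transfected with the LTR-luciferase reporter pBlue3'LTR-luc. […] Uninfected cells served as negative control. After about 18–20 h, cells were PBS-rinsed and lysed, and luciferase activity was read as Tat expression.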

Chain of Mu-type opioid receptor (Homo sapiens, UniProt P35372) (P35372 whole entry): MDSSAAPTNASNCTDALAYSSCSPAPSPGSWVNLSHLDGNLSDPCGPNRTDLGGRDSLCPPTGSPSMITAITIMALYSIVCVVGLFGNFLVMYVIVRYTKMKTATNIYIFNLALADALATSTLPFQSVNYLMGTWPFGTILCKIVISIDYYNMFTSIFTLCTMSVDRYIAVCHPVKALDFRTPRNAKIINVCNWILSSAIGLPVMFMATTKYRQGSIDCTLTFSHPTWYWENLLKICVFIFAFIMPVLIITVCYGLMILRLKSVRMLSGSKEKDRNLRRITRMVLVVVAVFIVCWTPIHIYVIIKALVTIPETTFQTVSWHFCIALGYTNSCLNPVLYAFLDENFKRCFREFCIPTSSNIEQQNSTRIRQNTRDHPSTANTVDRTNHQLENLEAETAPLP
Chain of Mu-type opioid receptor (Mus musculus, UniProt P42866) (P42866 whole entry): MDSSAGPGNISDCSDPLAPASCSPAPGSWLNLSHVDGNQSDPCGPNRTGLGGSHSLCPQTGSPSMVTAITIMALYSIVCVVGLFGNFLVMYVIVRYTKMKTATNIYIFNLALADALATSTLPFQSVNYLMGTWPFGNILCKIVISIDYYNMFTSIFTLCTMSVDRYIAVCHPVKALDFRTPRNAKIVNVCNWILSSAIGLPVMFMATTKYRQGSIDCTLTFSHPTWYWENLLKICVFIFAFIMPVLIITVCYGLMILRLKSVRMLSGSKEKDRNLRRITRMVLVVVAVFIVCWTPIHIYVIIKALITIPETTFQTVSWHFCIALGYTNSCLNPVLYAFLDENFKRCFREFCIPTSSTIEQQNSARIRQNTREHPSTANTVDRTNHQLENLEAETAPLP

Structure (SMILES) | Activity [1] | IC50 [2] [nM] | Ki (Mu-type opioid receptor [4]) [nM] | IC50 (Mu-type opioid receptor [5]) [nM] | other results
CNC(=O)COCC(=O)NCCCCCNC(=O)COCC(=O)Nc1ccc([C@H](CCN2[C@@H]3CC[C@H]2C[C@@H](n2c(C)nnc2C(C)C)C3)NC(=O)C2CCC(F)(F)CC2)cc1 | inactive | 948 |  |  | 
Cc1nnc(C(C)C)n1[C@H]1C[C@H]2CC[C@@H](C1)N2CC[C@H](NC(=O)C1CCC(F)(F)CC1)c1ccc(NC(=O)COCC(=O)NCCCCCNC(=O)COCC(=O)N[C@@H]2CC[C@@]3(O)[C@H]4Cc5ccc(O)c6c5[C@@]3(CCN4CC3CC3)[C@H]2O6)cc1 | inactive | 2410 | 3.8 | 21.8 | Activity [3]: inactive; Activity [6]: Active; Activity [7]: inactive
CNC(=O)COCC(=O)NCCCCCCCNC(=O)COCC(=O)N[C@@H]1CC[C@@]2(O)[C@H]3Cc4ccc(O)c5c4[C@@]2(CCN3CC2CC2)[C@H]1O5 |  |  | 9.2 |  | 
Cc1nnc(C(C)C)n1[C@H]1C[C@H]2CC[C@@H](C1)N2CC[C@H](NC(=O)C1CCC(F)(F)CC1)c1ccccc1 |  |  |  |  | Activity [8]: Active; Activity [9]: inactive; Activity [10]: Active; Activity (CHO [11]): Active; Activity (CHO [12]): Active; Activity [13]: Active
CNC(=O)COCC(=O)NCCCCCCCCCNC(=O)COCC(=O)Nc1ccc([C@H](CCN2[C@@H]3CC[C@H]2C[C@@H](n2c(C)nnc2C(C)C)C3)NC(=O)C2CCC(F)(F)CC2)cc1 | inactive | 392 |  |  | 
CNC(=O)COCC(=O)NCCCCCCCNC(=O)COCC(=O)Nc1ccc([C@H](CCN2[C@@H]3CC[C@H]2C[C@@H](n2c(C)nnc2C(C)C)C3)NC(=O)C2CCC(F)(F)CC2)cc1 | inactive | 622 |  |  | Ki [14]: 151 nM
CNC(=O)COCC(=O)NCCCCCCCNC(=O)COCC(=O)Nc1cccc([C@H](CCN2[C@@H]3CC[C@H]2C[C@@H](n2c(C)nnc2C(C)C)C3)NC(=O)C2CCC(F)(F)CC2)c1 | inactive | 129 |  |  | 
Cc1nnc(C(C)C)n1[C@H]1C[C@H]2CC[C@@H](C1)N2CC[C@H](NC(=O)C1CCC(F)(F)CC1)c1cccc(NC(=O)COCC(=O)NCCCCCCCNC(=O)COCC(=O)N[C@@H]2CC[C@@]3(O)[C@H]4Cc5ccc(O)c6c5[C@@]3(CCN4CC3CC3)[C@H]2O6)c1 | inactive | 1340 | 10 | 17.1 | 
Cc1nnc(C(C)C)n1[C@H]1C[C@H]2CC[C@@H](C1)N2CC[C@H](NC(=O)C1CCC(F)(F)CC1)c1ccc(NC(=O)COCC(=O)NCCCCCCCCCNC(=O)COCC(=O)N[C@@H]2CC[C@@]3(O)[C@H]4Cc5ccc(O)c6c5[C@@]3(CCN4CC3CC3)[C@H]2O6)cc1 | inactive | 543 | 6.49 | 21.9 | Activity [3]: Active; Activity [6]: Active; Activity [15]: Active
CNC(=O)COCC(=O)NCCCCCCCCCNC(=O)COCC(=O)N[C@@H]1CC[C@@]2(O)[C@H]3Cc4ccc(O)c5c4[C@@]2(CCN3CC2CC2)[C@H]1O5 |  |  | 1.11 | 41.4 | 
Cc1nnc(C(C)C)n1[C@H]1C[C@H]2CC[C@@H](C1)N2CC[C@H](NC(=O)C1CCC(F)(F)CC1)c1ccc(NC(=O)COCC(=O)NCCCCCCCNC(=O)COCC(=O)N[C@@H]2CC[C@@]3(O)[C@H]4Cc5ccc(O)c6c5[C@@]3(CCN4CC3CC3)[C@H]2O6)cc1 | inactive | 126 | 3.24 | 40 | Activity [3]: Active; Ki [14]: 239 nM; Activity [8]: Active; Activity [9]: Active; fold change (FC) [16]: 7; Activity (CHO [17]): Active; Activity (CHO [18]): Active; Activity [6]: Active; fold change (FC) [19]: 3.3; Activity [7]: Active
CNC(=O)COCC(=O)NCCCCCNC(=O)COCC(=O)N[C@@H]1CC[C@@]2(O)[C@H]3Cc4ccc(O)c5c4[C@@]2(CCN3CC2CC2)[C@H]1O5 |  |  | 0.78 | 92.1 | 
